For data set [1], the target named is T1, Protein cereblon/Poly [ADP-ribose] polymerase 1 (Homo sapiens, UniProt P09874+Q96SW2). Kind of data set: Protac activity at CRBN/PARP1 in human MDA-MB-468 cells assessed as induction of PARP1 degradation measured after 24 hrs by Western blot analysis. The format is cell-based. A digest of the protocol: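 Concentration-response over a wide range, 24 h exposure; PARP1 quantified by western blot and normalized to β-tubulin density; DC50 derived from two biologically independent experiments.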
Target sequence in this assay (P09874 whole entry): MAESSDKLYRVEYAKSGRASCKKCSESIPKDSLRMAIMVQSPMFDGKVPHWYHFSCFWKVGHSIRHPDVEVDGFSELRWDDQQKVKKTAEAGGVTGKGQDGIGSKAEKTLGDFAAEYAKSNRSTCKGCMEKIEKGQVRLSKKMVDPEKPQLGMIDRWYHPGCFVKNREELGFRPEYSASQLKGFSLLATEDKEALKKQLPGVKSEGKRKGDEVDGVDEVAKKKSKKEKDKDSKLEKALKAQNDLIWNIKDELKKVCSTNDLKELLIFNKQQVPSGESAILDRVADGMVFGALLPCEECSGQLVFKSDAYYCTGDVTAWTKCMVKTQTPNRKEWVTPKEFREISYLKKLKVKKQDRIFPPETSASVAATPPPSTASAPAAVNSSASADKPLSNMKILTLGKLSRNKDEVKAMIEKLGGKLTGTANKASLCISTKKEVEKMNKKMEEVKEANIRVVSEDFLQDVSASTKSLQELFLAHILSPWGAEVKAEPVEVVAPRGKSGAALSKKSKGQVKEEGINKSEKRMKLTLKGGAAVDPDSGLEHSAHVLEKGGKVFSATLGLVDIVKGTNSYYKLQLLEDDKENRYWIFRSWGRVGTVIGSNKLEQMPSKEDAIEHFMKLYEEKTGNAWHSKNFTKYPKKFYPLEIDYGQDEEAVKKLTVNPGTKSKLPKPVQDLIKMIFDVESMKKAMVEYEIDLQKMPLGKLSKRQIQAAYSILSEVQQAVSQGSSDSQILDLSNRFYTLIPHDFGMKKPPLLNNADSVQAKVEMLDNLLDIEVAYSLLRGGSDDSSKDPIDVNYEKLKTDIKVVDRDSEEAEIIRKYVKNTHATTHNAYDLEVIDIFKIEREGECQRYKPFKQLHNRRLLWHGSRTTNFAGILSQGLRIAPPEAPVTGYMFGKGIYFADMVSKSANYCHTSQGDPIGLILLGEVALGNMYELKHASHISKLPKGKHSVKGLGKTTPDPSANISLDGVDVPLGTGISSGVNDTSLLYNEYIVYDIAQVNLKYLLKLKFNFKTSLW
Target sequence in this assay (Q96SW2 whole entry): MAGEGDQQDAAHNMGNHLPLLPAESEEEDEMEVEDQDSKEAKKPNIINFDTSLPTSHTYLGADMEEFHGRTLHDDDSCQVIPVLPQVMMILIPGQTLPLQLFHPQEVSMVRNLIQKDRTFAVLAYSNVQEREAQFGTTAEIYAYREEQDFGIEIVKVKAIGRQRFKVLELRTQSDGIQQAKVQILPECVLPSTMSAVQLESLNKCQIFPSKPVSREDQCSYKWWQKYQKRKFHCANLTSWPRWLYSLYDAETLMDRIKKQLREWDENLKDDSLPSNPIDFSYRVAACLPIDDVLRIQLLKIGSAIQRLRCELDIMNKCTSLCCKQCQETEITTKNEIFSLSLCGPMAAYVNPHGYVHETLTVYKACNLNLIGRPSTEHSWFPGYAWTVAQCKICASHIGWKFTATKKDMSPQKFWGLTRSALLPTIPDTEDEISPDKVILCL
(Immunoblotting shows a protein as a band on a membrane.)

The subject of another data set is MDA-MB-231. As to the kind of experiment: Antiproliferation activity against human MDA-MB-231 assessed as cell growth inhibition incubated for 7 days by CCK-8 assay. It is filed as functional, cell-based. Conditions: time 7.0 day. The method, boiled down: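 Cells were sub-cultured at least twice and seeded for 24 h before dosing. Compounds came from 10 mM DMSO stocks, given as 10 points of 3-fold serial dilution starting at 10-20 μM. Incubation was about 7 days (Capan-1 13 days) at 37 °C, 5% CO2. Read-out was CCK-8 absorbance at 450 nm, as % growth versus DMSO wells (duplicate wells). IC50 was fitted by nonlinear regression; three independent experiments.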
On the technique in general: Formazan colour is commonly taken as a measure of viable cells.

For data set [2], the target named is T1, Protein cereblon/Poly [ADP-ribose] polymerase 1. Kind of data set: Protac activity at CRBN/PARP1 in human MDA-MB-436 cells assessed as induction of PARP1 degradation by measuring PARP1 level at 100 nM pretreated for 2 hrs followed by compound washout and measured after 24 hrs by Western blot analysis. The format is cell-based. A digest of the protocol: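 MDA-MB-436 cells pretreated 2 h at 100 nM, compound washed out, cells harvested at various times up to 24 h afterwards; PARP1 versus vehicle-treated cells by western blot, β-tubulin loading control.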
Target sequence in this assay (P09874 2-1014 limits assumed): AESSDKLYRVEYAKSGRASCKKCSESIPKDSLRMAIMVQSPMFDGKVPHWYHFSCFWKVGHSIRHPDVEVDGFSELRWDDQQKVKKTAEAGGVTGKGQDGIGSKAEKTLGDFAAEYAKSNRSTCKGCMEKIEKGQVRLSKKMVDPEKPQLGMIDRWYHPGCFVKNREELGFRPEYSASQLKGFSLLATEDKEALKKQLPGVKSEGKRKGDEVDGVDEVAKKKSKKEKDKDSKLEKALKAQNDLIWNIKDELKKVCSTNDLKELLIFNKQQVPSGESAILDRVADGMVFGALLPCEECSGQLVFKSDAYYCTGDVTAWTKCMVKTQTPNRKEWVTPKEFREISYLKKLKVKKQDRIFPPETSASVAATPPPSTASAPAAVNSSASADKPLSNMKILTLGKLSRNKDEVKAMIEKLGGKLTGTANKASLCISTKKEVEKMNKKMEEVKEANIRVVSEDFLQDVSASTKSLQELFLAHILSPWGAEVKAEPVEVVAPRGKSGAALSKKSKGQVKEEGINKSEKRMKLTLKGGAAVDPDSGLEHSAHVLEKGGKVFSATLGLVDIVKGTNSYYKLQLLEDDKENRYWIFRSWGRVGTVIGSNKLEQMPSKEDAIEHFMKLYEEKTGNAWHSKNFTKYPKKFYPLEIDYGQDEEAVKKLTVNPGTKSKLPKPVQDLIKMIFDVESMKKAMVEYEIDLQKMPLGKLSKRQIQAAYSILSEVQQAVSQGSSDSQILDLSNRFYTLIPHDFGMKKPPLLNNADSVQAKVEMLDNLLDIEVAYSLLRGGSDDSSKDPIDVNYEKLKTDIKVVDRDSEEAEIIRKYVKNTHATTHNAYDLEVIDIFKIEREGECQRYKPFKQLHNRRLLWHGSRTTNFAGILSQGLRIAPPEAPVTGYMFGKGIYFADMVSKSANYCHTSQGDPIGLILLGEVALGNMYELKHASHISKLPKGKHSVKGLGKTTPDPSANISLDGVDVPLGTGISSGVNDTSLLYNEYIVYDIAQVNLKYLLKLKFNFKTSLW
Target sequence in this assay (Q96SW2 whole entry partner): as the sequence (Q96SW2 whole entry) above

Data set [3] shares this target. As to the kind of experiment: Protac activity at CRBN/PARP1 in human CAPAN-1 cells assessed as induction of PARP1 degradation incubated for 24 hrs by Western blot analysis. It is filed as cell-based. A digest of the protocol: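 Capan-1 cells were treated 24 h (1-1000 nM, or a wider dose range for DC50). Lysis was in RIPA buffer with protease inhibitors, and 20-30 μg protein was blotted. PARP1 was normalized to β-tubulin and to DMSO control, quantified by densitometry. DC50 came from two independent experiments.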
Target sequence in this assay (P09874 whole entry): as the sequence (P09874 whole entry) above
Target sequence in this assay (Q96SW2 whole entry): as the sequence (Q96SW2 whole entry) above

Data set [4] can be described thus: Acute toxicity in Balb/c mouse xenografted with Capan1 cells assessed as mean weight loss at 50 mg/kg, ip qd administered for 5 days in presence of cisplatin measured on day 10 relative to control. It is filed as organism-based. Conditions: in vivo, 240 h, time 10 day. The method, boiled down:
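Male BALB/c nude mice carried Capan-1 xenografts (5×10^6 cells s.c.), randomized at ~150 mm³ (6 per group). Treatment was 25 or 50 mg/kg intraperitoneally or 100 mg/kg by oral gavage, once daily on days 0-4. Cisplatin 6 mg/kg in saline was given intraperitoneally on day 2, 45 min after the partner drug. Tumor volume and body weight were measured 2-3 times weekly.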

In the next data set the test system is HEK293. As to the kind of experiment: Cytotoxicity against human HEK293 cells assessed as cell viability incubated for 120 hrs by CCK-8 assay. The format is cell-based. As to conditions: hek293, 120 h.

Data on one molecule can be found in ChEMBL document CHEMBL4699498 (J Med Chem, 2020).

Calls of active or inactive are those of the source. The rule behind the calls is not given here.

What is called DC50 is the midpoint of the concentration-degradation curve.

As for `O=C(CCCCCCCCCCC(=O)N1CCN(C(=O)c2cc(Cc3n[nH]c(=O)c4ccccc34)ccc2F)CC1)NCCNc1cccc2c1C(=O)N(C1CCC(=O)NC1=O)C2=O` (stereo unspecified), the DC50 in data set [1] amounted to 0.263 nM; in data set [3], 6.72 nM. Besides, in the data set on MDA-MB-231, the outcome was Active. Also, the Activity entry in data set [2] was “Below limit of detection”; in data set [4] it was 12%; in the data set with HEK293, “Non-Toxic”.
